Hits are enriched below; roughly 1.9% of the tested compounds scored in any of these assays.
SR-BI uptake up: activators of SR-BI mediated HDL lipid uptake. CHO ldlA[mSR-BI] cells, DiI-HDL uptake fluorescence, 3 h; 100 = double the neutral-control signal. activation, % at 12.5 µM. actives 0.096% (n = 320,000). AID 504775;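 active = mean replicate activation of at least 60% and every replicate at or above 60%; inconclusive = mean or all-replicate condition met, but not both; inactive = mean below 60% and not all replicates reaching 60%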;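 also: 0% = median plate neutral-control signal and 100% = twice that signal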
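Test system: SR-BI-overexpressing, LDLR-lacking CHO cells; Also added: labelled HDL, 10 µg/mL; Measured by: bottom-read cell fluorescence after medium removal, ex 550/em 595 nm; Timing: 3 h uptake period with compound, 37 °C; Buffer or medium: F12, 0.5% BSA, 25 mM HEPES; Doses: single compound concentration, delivered by pin transfer.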
PglD DTNB: inhibitors of Campylobacter jejuni PglD acetyltransferase; purified PglD enzyme, DTNB colorimetric CoA detection; inhibition, % at 12.5 µM; actives 0.098% (n = 360,000); in the data active = inhibition above about 16%, passing the limit was not always enough; inconclusive = no clear call, values can overlap the other calls
N-glyco inh: blocks N-linked glycosylation in D54 reporter cells; D54 ERlucT glycosylation luciferase reporter, 24 h; percent of 100 nM tunicamycin response; AID 588692; reporter increase, % at 12.5 µM; actives 0.23% (n = 360,000);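 active = mean luciferase reporter signal, scaled so untreated is 0 and the glycosylation-blocking control 100, at or above a set limit in every replicate; inconclusive = mean reaches the limit but not every replicate does; inactive = mean below the limit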;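 also: luciferase carries N-glycosylation sites so blocking glycosylation raises the light; 0% = median of neutral control wells and 100% = median of 100 nM tunicamycin wells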
Rtt109 HAT inh: inhibitors of Candida albicans Rtt109/Vps75 histone acetyltransferase; AID 540336; inhibition, % at 34.9 µM; Q5AAJ8; actives 0.16% (n = 330,000); purified Rtt109/Vps75, ThioGlo CoA-SH fluorescence, 4 h;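 active = inhibition of at least 50% in every replicate; inconclusive = best replicate reaches 50% inhibition but some replicates fall short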
SR-BI HDL uptake: mouse SR-BI HDL lipid transfer inhibition | Q61009 | ldlA[mSR-BI] CHO cells, DiI-HDL uptake fluorescence, 3 h | inhibition, % at 12.5 µM | actives 0.96% (n = 320,000) | AID 488896;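 active = mean replicate inhibition of at least 70% and a set share of replicates each scoring 70 or more; inconclusive = meets just one of the two criteria; inactive = fails both criteria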;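 also: 0% = median of neutral control wells and 100% = median of positive control wells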
Target sequence (Q61009 whole entry, looked up): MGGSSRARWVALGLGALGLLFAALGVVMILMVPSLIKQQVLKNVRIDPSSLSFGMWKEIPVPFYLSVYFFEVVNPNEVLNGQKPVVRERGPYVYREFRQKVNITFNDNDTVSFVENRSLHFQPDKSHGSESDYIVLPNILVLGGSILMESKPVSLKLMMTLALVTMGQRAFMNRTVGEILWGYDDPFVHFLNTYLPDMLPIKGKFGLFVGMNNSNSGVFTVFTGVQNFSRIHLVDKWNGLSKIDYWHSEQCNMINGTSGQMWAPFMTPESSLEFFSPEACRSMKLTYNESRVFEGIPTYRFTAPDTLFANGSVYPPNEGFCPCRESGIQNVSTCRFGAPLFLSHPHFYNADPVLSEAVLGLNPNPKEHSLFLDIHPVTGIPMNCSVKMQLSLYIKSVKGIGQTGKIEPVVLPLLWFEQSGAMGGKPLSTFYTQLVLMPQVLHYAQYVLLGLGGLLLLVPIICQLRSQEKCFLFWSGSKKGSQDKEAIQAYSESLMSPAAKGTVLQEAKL
HIV Env fusion: blocks HIV Env-driven cell-cell fusion; actives 1.1% (n = 360,000); HeLa-JRFL Env/CEM21 cell fusion, luciferase; inhibition, % at 12.3 µM; AID 651610;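 active = mean replicate inhibition score of at least 50 and every replicate individually at or above 50; inconclusive = only one of the two criteria met; inactive = mean below 50 and not all replicates reaching 50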;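 also: 0% = plate neutral controls and 100% = maraviroc near 300 nM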
* = called active by the depositor; i = inactive; ? = inconclusive; . = no result shown; [ ] = another dose, or the depositor's remark.

SMILES | SR-BI uptake up | PglD DTNB | N-glyco inh | Rtt109 HAT inh | SR-BI HDL uptake | HIV Env fusion
CCN(CC)C(=O)C1CCCN(c2ccc([N+](=O)[O-])cc2/C=N/NC(=O)c2cccc([N+](=O)[O-])c2)C1 (centres undefined) | -90 | -5 | -1 | 0 | 90* | 25
CCCN(C)C[C@@H]1Oc2cc(-c3cccc(F)c3)ccc2S(=O)(=O)N([C@@H](C)CO)C[C@@H]1C | . | . | . | . | . | -13[16.7 µM]
COc1ccc(CCNC(=O)COc2coc(CN3c4ccccc4CC3C)cc2=O)cc1OC (centres undefined) | -85 | 5 | -1 | 1 | 85* | 36
CC(=O)N(C)C[C@@H]1Oc2ncc(-c3cccnc3)cc2C(=O)N([C@H](C)CO)C[C@@H]1C | . | 0 | . | . | . | -22[16.7 µM]
COc1cc(OC)nc(Nc2nc(C(N)COCc3ccccc3)cs2)n1 (centres undefined) | . | 1 | 3 | . | . | 97*
Cc1cc(NC(=O)c2cccnc2)ccc1NC(=O)c1cc2ccccc2o1 | -70 | 8 | -1 | -8 | 70 | -1
CC(C)CC#Cc1ccc2c(c1)O[C@@H](CN(C)C(=O)c1cccc(F)c1)[C@@H](C)CN([C@H](C)CO)S2(=O)=O | . | 0 | . | . | . | 12[16.7 µM]
Cc1ccccc1C(=O)NC(NC(=S)Nc1ccc(S(N)(=O)=O)cc1)C(Cl)(Cl)Cl (centres undefined) | 14 | . | 0 | 58* | -14 | 0
CCCSc1nc2cc(OC)c(OC)cc2c(=N)n1CCCN1CCOCC1 | 10 | . | 3 | 9 | -10 | 9
Cc1ccc(C(=O)Nc2cccc(C(F)(F)F)c2)cc1NC(=O)c1csc(-c2ccncc2)n1 | -84 | -1 | -10 | -1 | 84* | .
Cc1nn(C)cc1NC(=O)C[C@H]1CC[C@@H]2[C@@H](COc3ccc(NC(=O)C(C)C)cc3C(=O)N2C)O1 | . | 3 | . | . | . | -13[16.7 µM]
CCOc1ccc(NC(=O)c2cc3c(C)nc4ccccc4c3o2)cc1 | -99 | -5 | 19 | 1 | 99* | -25
C=C[C@H](COC(C)=O)N(Cc1ccc(OC(C)=O)c(OC)c1)S(=O)(=O)c1ccc(Br)cc1 | . | -1 | . | . | . | -1[16.7 µM]
COc1cc(-c2nnc(SCC(=O)N3CCOCC3)o2)cc(OC)c1OC | -2 | -1 | 5 | 6 | 2 | 9
C[C@@H]1CN([C@@H](C)CO)C(=O)c2cc(NC(=O)Nc3cccc4ccccc34)ccc2O[C@H]1CN(C)S(=O)(=O)c1cn(C)cn1 | . | -7 | . | . | . | .
CCOC(=O)c1c(C)n(C)c2cc(Br)c(O)c(O)c12 | . | -6 | -1 | 8 | . | -19
COc1ccc2[nH]c(=O)c(CN(Cc3nnnn3Cc3ccccc3)CC3CCCO3)cc2c1 (centres undefined) | 16 | 0 | 2 | 53* | -16 | 112*
N#CC(=Cc1ccccn1)c1nc(-c2ccc(Cl)cc2)cs1 | . | 1 | 42* | . | . | -33
Fc1ccc2c(-c3cccc(C(F)(F)F)c3)c(-c3ccccc3)ncc2c1 | -29 | -2 | -4 | 6 | 29 | 69*
O=C(CN1CCCCC1)NC(=O)NC1CCCC1 | 0 | . | -2 | 6 | 0 | 5
COc1ccc(S(=O)(=O)N(C)C[C@@H]2OCCCC[C@@H](C)Oc3ccc(NC(=O)Nc4cccc5ccccc45)cc3C(=O)N([C@@H](C)CO)C[C@H]2C)cc1 | . | 1 | . | . | . | -13[16.7 µM]
Cc1[nH]c2ccccc2c1C(=O)C(=O)N1CCCc2ccccc21 | -10 | . | 0 | 14 | 10 | 1
Cc1nnc(Sc2cc(NCCO)c([N+](=O)[O-])c3nonc23)s1 | -14 | . | 10 | -20 | 14 | 0
O=C(C[C@@H]1C=C[C@@H](NC(=O)c2ccccc2)[C@@H](CO)O1)NCc1ccc(Oc2ccccc2)cc1 | . | 6 | . | . | . | ?
CCOc1cccc(NC(=O)C2CC(=O)N(C)C(=Nc3cccc(F)c3)S2)c1 (centres undefined) | -73 | -2 | 2 | . | 73* | .
SMILES | SR-BI uptake up | PglD DTNB | N-glyco inh | Rtt109 HAT inh | SR-BI HDL uptake | HIV Env fusion
O=C(C[C@@H]1C[C@H]2c3cc(NC(=O)C4CCOCC4)ccc3O[C@H]2[C@@H](CO)O1)NCc1ccccc1 | . | -3 | . | . | . | 90*[16.7 µM]
COc1ccc(N2C(=O)N3[C@H](c4ccc(Cl)cc4)[C@@H]4C(=O)N(C5CCCCC5)C(=O)[C@@H]4[C@]3(C)C2=O)cc1 | 46 | 2 | 0 | 5 | -46 | 85*
CC(C)NC(=O)N1C[C@@H]2[C@H](c3ccccc31)[C@H](CO)N2Cc1ccc(Cl)cc1 | . | -2 | . | . | . | .
CSc1cccc(NC(=O)/C=C/c2ccccc2)c1 | -58 | -6 | 1 | 0 | 73* | -154
O=C(N/N=C/c1cc(Cl)ccc1O)C(=O)Nc1ccccc1OC(F)(F)C(F)F | -119 | . | -11 | -3 | 119* | -11
COc1ccc(Nc2c3ccccc3nc3ccccc23)cc1 | -30 | 0 | 42* | 3 | 30 | 1
C[C@@H]1CN([C@H](C)CO)C(=O)c2cc(C#CCc3ccccc3)cnc2O[C@H]1CN(C)Cc1cccnc1 | . | 0 | . | . | . | 26[16.7 µM]
c1ccc2oc(C3=NNC(=NC4CC4)SC3)cc2c1 | -82 | . | -14 | 12 | 82* | ?
CC=Cc1ccc2n(c1=O)C[C@H]1[C@H](CO)[C@@H](C(=O)N[C@H](C)c3ccccc3)N(C(=O)c3cnccn3)[C@@H]21 (mixture of isomers) | . | -3 | . | . | . | -10[16.7 µM]
Cc1noc(C)c1NC(=O)Nc1cccc2c1O[C@@H](CN(C)Cc1ccncc1)[C@@H](C)CN([C@@H](C)CO)C2=O | . | 1 | . | . | . | -7[16.7 µM]
CC=Cc1ccc2n(c1=O)C[C@@H]1[C@@H](CO)[C@H](C(=O)NCCOC)[C@H]2N1Cc1nccs1 (mixture of isomers) | . | 19* | . | . | . | 20[16.7 µM]
C[C@@H]1CCCCO[C@@H](CN(C)Cc2ccc(Cl)c(Cl)c2)[C@H](C)CN([C@H](C)CO)C(=O)c2cc(NC(=O)NC3CCCCC3)ccc2O1 | . | -2 | . | . | . | 72*[16.7 µM]
O=C(N/N=C/c1ccc(F)cc1)c1cccc(NC(=O)c2ccc(F)cc2)c1 | -72 | -7 | 4 | 21 | 72* | 14
O=C1CCCC2=C1C1(CCCCC1)N=C(Nc1nc3ccccc3o1)N2 | -3 | . | 47* | -4 | 3 | -81
CCCCN(C(=O)c1cc(S(=O)(=O)N2CCCCCC2)ccc1OC)c1ccccc1 | 17 | -5 | -6 | 11 | -17 | 93*
C[C@H]1CN([C@@H](C)CO)C(=O)Cc2cc(NS(=O)(=O)c3ccc(Cl)cc3)ccc2O[C@@H]1CN(C)Cc1ccc(C(=O)O)cc1 | . | . | . | . | . | -38[16.7 µM]
COC(=O)[C@]1(Cc2ccccc2)N[C@H](CN(C)C(=O)Nc2ccc(F)cc2)[C@@H]2C(=O)N(Cc3ccccc3)C(=O)[C@@H]21 | -10 | 0 | -4 | -1 | 10 | -50
O=C(C[C@@H]1CC[C@@H](NC(=O)c2cccnc2)[C@H](CO)O1)NCc1ccncn1 | . | -2 | . | . | . | 0[16.7 µM]
COc1ccccc1-c1cnc2c(c1)C(=O)N([C@H](C)CO)C[C@@H](C)[C@H](CN(C)C(=O)CC1CC1)O2 | . | 4 | . | . | . | 4[16.7 µM]
Cn1c(-c2ccsc2)c(-c2cccs2)c2cc(-c3ccc4cc[nH]c4c3)ccc21 | -77 | 3 | 10 | -9 | 77* | -25
O=C1C=CC(=O)c2c(O)c(N3CCN(CCO)CC3)c(Cl)c(O)c21 | -35 | . | -19 | -3 | 35 | -158
C/C(=N/NC(N)=S)c1cc2ccc(O)cc2oc1=O | -84 | -8 | 2 | -244 | 84* | -50
Cc1ccc([N+](=O)[O-])cc1N=Nc1c(-c2ccc([N+](=O)[O-])cc2)[nH]n(C(N)=S)c1=O | -80 | -3 | -10 | 8 | 80* | .
CC1CCCC/C1=N/Nc1ccc([N+](=O)[O-])cc1[N+](=O)[O-] (centres undefined) | 4 | -2 | 2 | 1 | -4 | .
